From article PMC3131534 (Chemistry & biology, 2011)

How the values were obtained:
human DUB UCHL3 = biological target: T1, human DUB UCHL3 (Homo sapiens, UniProt P15374); test: Cross-reactivity against purified DUB; format: biochemical; details: purified enzyme, Figure S4
T1 sequence (P15374 1-230): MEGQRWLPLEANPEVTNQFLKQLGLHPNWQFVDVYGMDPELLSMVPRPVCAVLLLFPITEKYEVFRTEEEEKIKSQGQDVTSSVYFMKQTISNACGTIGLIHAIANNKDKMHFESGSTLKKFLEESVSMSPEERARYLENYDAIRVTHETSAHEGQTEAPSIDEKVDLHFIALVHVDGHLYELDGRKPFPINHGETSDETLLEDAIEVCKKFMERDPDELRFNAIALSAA

human SENP8 = biological target: T2, human SENP8 (Homo sapiens, UniProt Q96LD8); test: Cross-reactivity against purified deNEDDylase; format: biochemical; details: purified enzyme, Figure S4
T2 sequence (Q96LD8 1-212): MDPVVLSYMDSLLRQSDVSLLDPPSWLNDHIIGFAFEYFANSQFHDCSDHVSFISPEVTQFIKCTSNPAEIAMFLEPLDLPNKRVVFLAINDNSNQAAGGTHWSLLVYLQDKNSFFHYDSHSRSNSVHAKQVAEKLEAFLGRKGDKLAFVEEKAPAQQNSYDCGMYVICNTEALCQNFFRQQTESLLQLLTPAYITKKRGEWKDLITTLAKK

ΔNhSENPs1, 2, 5, 6 and 7 = test: Fluorogenic substrate screen against the panel of recombinant hSENPs; format: biochemical, human; details: 50μM inhibitor, 1 hour preincubation, heat map Figure 4
How it was run: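 Recombinant N-terminally truncated hSENPs were preincubated 1 h at 37 °C with 50 μM inhibitor in 50 mM Tris pH 8.0, 20 mM NaCl, 10 mM DTT. The enzyme level is given only for hSENP1, at 2 μM final. Then 100 nM Ac-QTGG-AFC (SENP1, 2, 5) or Ac-LRGG-AFC (SENP6, 7) was added. AFC release was read at 405/510 nm, 37 °C. Slope (RFU/min) was taken relative to DMSO (100%), averaging independent triplicates.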

endogenous SENP6 = biological target: T3, endogenous SENP6 (Homo sapiens, UniProt Q9GZR1); test: Cell lysate treatment, competition of HA-SUMO2vme labeling; format: binding; details: treatment of cell lysates
T3 sequence (Q9GZR1 1-1112): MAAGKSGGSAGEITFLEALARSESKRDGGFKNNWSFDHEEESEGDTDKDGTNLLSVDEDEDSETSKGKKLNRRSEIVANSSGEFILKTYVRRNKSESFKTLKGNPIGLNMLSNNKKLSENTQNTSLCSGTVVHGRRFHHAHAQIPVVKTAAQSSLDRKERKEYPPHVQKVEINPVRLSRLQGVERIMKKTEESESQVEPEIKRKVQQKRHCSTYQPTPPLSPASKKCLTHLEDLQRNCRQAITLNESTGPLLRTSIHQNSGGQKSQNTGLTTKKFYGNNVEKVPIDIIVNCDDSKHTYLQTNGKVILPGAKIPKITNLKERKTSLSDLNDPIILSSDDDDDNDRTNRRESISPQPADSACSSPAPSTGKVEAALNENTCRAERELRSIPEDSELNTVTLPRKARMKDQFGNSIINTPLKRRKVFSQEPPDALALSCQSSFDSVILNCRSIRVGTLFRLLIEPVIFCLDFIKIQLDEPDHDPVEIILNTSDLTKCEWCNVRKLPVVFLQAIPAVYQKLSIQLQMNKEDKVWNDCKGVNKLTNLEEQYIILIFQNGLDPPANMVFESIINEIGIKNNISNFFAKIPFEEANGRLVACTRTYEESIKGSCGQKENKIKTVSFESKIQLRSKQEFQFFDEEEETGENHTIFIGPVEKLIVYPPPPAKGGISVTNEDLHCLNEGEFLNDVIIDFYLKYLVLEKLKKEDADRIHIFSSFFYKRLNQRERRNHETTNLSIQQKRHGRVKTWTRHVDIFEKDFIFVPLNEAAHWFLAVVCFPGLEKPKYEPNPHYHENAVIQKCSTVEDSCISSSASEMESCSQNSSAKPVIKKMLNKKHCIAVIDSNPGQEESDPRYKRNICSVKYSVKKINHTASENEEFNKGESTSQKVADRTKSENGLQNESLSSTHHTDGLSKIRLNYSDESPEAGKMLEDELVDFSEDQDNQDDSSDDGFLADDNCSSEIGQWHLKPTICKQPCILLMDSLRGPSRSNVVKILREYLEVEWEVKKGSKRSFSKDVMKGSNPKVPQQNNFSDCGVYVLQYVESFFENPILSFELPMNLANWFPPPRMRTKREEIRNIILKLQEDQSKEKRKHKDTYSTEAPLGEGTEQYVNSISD

[1] = tested on: DUBs in HEK293 cell lysates; test: Competition of HA-Ubvme probe labeling in HEK293 cell lysates; format: binding, human; details: Figure S4
endogenous SENP1 = biological target: T4, endogenous SENP1 (Homo sapiens, UniProt Q9P0U3); test: Cell lysate treatment, competition of HA-SUMO2vme labeling; format: binding; details: treatment of cell lysates
T4 sequence (Q9P0U3 1-644): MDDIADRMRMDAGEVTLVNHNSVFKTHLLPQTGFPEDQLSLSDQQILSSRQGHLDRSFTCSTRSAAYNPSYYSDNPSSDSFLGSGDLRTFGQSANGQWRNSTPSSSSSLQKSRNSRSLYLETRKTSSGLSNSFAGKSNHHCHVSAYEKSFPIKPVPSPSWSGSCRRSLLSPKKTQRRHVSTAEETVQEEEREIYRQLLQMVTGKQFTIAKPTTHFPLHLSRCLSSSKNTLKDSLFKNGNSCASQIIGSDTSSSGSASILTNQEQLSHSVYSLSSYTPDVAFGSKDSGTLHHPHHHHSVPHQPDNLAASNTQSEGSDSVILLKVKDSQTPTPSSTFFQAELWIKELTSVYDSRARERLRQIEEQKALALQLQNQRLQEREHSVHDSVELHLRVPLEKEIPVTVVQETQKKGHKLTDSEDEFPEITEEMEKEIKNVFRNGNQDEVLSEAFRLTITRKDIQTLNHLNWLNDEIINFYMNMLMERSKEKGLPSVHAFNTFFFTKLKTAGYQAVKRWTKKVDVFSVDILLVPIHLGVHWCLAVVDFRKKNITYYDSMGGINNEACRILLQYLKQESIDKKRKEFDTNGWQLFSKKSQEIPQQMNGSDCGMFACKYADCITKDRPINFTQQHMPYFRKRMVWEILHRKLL

[2] = Stability of the epoxide in aqueous media; format: physicochemical; details: relative to aza-aspartic acid epoxides
ΔNhSENP1 = biological target: T5, ΔNhSENP1 (Homo sapiens, UniProt Q9P0U3); test: ProSUMO processing; format: biochemical; details: 100nM ΔNhSENP1, 0–100μM compound, 30 min pre-treatment
T5 sequence (Q9P0U3 450-613 limits assumed): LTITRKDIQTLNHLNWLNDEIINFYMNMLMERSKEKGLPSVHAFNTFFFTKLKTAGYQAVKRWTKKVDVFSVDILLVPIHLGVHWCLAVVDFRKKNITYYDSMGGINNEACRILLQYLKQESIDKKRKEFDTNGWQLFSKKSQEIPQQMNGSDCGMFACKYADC
How it was run: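 ΔNhSENP1 (100 nM) was pretreated with inhibitor for 30 min in 50 mM Tris pH 7.4, 5 mM NaCl, 5 mM DTT (37 °C in methods, room temperature in legend). It then cleaved recombinant hSUMO1 carrying its full pro-sequence and a C-terminal His6 tag for 1 h at 37 °C. Loss of the pro-region and tag was scored as a band shift on SDS-PAGE with Gelcode Blue stain, beside a substrate-only lane.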

PfSENP1 = details: P. falciparum lysates; ref Ponder et al. Submitted; cited from earlier work

SMILES | activity against UCHL3 (human DUB UCHL3) | activity against hSENP8 (human SENP8) | relative inhibitor potency in the fixed concentration screen (ΔNhSENPs1, 2, 5, 6 and 7) | other results
C[C@H](O)C(NC(=O)[C@H](CCC(N)=O)NC(=O)Cc1ccc(O)c([N+](=O)[O-])c1)C(=O)NCC(=O)NCC(=O)COC(=O)c1c2ccccc2cc2ccccc12 (some centres unmarked) [VEA499] | only activity against hSENP8 | only activity against hSENP8 | substantially more potent than the tripeptide (VEA498) equivalent | –
O=C(CNC(=O)c1ccc(CNC(=O)c2cccc(C(=O)O)c2)cc1)COC(=O)c1c2ccccc2cc2ccccc12 [VEA401] | – | – | – | block of endogenous SENP6 labeling by HA-SUMO2vme probe (endogenous SENP6): not able to find conditions in which we could treat cell lysates with VEA401 and block labeling of endogenous SENP1 or SENP6; block of DUB labeling by HA-Ubvme probe [1]: did not block labeling of DUBs; block of endogenous SENP1 labeling by HA-SUMO2vme probe (endogenous SENP1): not able to find conditions in which we could treat cell lysates with VEA401 and block labeling of endogenous SENP1 or SENP6
O=C(O)c1cccc(C(=O)NCc2ccc(C(=O)NNC(=O)[C@H]3O[C@@H]3C(=O)N(Cc3cccc4ccccc34)Cc3cccc4ccccc34)cc2)c1 [VEA260] | virtually no activity against either enzyme | virtually no activity against either enzyme | – | stability of the compound [2]: more stable compound; activity in ProSUMO processing assay (ΔNhSENP1): retained full activity against hSENP1
CC(C)C[C@H](NC(=O)Cc1ccc(O)c([N+](=O)[O-])c1)C(=O)N[C@@H](CCCN=C(N)N)C(=O)NCC(=O)NCC(=O)COC(=O)c1c2ccccc2cc2ccccc12 [VEA561] | only activity against hSENP8 | only activity against hSENP8 | most potent towards hSENP6 and hSENP7 | –
O=C(O)CN(NC(=O)c1ccc(CNC(=O)c2cccc(C(=O)O)c2)cc1)C(=O)[C@H]1O[C@@H]1C(=O)N(Cc1cccc2ccccc12)Cc1cccc2ccccc12 [JCP666] | – | – | – | potency against parasite SENP (PfSENP1): effectively blocked PfSENP activity
